Test results reported in ChEMBL document CHEMBL1156924, “Structure-activity relationships of diphenylpiperazine N-type calcium channel inhibitors” (Bioorg Med Chem Lett, 2010).
In brackets after ≈: the same amount, converted by molar mass.

Columns and labels:
[1] = Cmax at Sprague-Dawley rat at 10 mg/kg, po; type: ADME, organism-based; set-up: dose 10 mg/kg, route oral; conditions: in vivo
In short: (§1)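 Rat plasma PK after a single 10 mg/kg oral dose, with a 2 mg/kg intravenous arm used for comparison. Results are means of 2–3 animals. […] Cmax is the highest observed plasma level and Tmax the time at which it occurs. t1/2 is the terminal elimination half-life.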

Rattus norvegicus [2] = experiment: Analgesic activity in Sprague-Dawley rat assessed as inhibition of spinal nerve injury-induced mechanical allodynia at 30 mg/kg, po after 60-90 mins; type: functional; set-up: scale not given: the % may be the effect or the level left
In short: (§2)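 Chung spinal nerve ligation model in male Sprague-Dawley rats (200–300 g), operated under halothane. Dosing was a single 30 mg/kg oral dose in propylene glycol (3 ml/kg), n = 5–7, given after baseline testing. Mechanical allodynia was measured as von Frey paw-withdrawal threshold and thermal hyperalgesia by paw withdrawal. Testing ran at 30 min intervals to 120 min, and the value reported is maximum % activity.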

[3] = biological target: N-type calcium channel alpha-1b/alpha2delta-1/beta-1b (Homo sapiens, UniProt Q00975); experiment: Inhibition of N type calcium channel alpha-1b/alpha-2-delta-1/beta-1b expressed in HEK293 cells at holding potential of -100 mV by whole-cell patch clamp method; type: cell-based
Chain of N-type calcium channel alpha-1b/alpha2delta-1/beta-1b (Q00975 whole entry): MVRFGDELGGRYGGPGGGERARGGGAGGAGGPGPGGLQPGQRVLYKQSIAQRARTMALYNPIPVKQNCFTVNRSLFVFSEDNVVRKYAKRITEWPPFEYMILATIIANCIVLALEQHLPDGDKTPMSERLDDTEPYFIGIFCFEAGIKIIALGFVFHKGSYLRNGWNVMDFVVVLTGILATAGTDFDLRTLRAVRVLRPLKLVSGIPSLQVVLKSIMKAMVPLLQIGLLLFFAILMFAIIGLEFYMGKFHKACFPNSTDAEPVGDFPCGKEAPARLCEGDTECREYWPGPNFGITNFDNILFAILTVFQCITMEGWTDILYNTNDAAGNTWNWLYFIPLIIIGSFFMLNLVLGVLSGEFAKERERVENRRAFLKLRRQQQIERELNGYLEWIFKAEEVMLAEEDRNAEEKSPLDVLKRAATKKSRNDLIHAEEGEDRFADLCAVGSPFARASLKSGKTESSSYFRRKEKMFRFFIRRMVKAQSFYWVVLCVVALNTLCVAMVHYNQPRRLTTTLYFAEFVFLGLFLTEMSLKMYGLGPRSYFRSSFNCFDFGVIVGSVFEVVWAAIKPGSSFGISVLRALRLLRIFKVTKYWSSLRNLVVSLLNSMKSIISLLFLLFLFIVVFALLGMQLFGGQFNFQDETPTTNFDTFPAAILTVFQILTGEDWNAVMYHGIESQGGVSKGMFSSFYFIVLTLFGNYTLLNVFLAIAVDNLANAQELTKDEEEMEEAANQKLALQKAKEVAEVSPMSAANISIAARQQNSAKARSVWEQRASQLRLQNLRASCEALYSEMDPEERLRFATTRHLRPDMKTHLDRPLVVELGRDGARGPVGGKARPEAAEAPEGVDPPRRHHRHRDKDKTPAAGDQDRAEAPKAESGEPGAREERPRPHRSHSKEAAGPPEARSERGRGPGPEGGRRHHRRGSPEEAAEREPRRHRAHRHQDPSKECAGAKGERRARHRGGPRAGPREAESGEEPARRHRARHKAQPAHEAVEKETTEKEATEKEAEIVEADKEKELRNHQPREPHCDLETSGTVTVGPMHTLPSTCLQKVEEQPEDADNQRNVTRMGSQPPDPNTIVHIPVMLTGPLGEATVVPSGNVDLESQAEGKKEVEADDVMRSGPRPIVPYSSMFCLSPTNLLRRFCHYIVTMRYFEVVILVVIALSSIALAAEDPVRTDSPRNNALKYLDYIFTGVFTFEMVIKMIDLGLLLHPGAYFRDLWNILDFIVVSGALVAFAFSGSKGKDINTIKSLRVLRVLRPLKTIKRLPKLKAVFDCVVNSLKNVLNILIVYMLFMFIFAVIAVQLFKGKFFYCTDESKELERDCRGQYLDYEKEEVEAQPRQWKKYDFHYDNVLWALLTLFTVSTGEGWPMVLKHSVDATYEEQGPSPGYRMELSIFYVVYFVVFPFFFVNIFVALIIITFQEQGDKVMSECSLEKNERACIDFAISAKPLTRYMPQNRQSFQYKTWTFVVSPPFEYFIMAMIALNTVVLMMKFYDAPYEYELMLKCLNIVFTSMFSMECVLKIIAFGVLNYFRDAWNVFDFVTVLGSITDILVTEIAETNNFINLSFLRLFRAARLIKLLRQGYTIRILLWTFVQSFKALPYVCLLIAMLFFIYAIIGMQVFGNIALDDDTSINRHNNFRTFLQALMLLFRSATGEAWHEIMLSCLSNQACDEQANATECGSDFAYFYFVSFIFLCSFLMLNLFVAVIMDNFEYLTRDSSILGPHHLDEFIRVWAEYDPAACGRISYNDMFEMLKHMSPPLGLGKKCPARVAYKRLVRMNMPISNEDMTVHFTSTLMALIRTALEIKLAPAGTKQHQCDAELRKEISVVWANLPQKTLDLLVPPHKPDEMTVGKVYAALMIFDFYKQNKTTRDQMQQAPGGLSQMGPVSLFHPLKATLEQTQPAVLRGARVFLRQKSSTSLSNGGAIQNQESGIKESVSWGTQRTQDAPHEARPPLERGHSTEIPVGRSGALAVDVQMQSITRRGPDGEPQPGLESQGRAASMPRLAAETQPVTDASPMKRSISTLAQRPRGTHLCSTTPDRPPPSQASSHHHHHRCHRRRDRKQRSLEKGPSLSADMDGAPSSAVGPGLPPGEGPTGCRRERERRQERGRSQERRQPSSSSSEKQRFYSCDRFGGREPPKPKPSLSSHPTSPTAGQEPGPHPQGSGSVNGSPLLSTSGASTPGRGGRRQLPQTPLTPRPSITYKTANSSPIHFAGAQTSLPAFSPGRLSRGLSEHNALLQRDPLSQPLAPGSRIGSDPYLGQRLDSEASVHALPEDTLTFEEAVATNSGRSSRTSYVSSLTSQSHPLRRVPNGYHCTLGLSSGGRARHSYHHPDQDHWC
Chain of N-type calcium channel alpha-1b/alpha2delta-1/beta-1b (P54289 25-956 partner limits assumed): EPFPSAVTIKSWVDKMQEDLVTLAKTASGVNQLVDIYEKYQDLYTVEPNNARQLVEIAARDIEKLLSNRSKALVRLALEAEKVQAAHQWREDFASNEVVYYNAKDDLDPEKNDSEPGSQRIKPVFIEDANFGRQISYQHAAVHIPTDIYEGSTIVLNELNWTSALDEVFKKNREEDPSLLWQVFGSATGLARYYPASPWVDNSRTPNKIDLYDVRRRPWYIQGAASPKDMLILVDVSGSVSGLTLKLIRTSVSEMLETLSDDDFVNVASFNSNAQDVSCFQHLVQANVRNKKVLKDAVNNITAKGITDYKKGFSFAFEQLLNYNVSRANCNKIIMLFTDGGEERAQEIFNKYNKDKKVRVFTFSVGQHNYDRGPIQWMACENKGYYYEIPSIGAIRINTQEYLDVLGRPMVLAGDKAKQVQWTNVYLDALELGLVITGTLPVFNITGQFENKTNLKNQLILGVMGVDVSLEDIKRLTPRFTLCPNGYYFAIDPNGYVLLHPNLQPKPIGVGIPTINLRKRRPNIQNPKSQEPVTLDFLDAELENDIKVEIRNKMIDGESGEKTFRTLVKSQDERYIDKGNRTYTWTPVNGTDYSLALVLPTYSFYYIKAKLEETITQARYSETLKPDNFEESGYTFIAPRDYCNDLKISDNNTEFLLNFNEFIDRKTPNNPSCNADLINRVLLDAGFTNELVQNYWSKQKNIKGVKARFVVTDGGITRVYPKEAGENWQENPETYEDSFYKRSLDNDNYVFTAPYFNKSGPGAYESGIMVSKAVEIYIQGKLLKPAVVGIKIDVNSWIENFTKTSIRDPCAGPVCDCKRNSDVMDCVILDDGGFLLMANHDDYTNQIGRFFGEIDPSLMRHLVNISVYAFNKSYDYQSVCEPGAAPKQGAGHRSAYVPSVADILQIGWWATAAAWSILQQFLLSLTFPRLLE
Chain of N-type calcium channel alpha-1b/alpha2delta-1/beta-1b (P54289 957-1103 partner limits assumed): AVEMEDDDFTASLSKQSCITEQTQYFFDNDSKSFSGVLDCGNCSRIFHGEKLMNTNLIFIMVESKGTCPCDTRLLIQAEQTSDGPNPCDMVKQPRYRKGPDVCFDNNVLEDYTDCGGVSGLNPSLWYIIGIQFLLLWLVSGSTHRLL
Chain of N-type calcium channel alpha-1b/alpha2delta-1/beta-1b (Q02641 whole entry partner): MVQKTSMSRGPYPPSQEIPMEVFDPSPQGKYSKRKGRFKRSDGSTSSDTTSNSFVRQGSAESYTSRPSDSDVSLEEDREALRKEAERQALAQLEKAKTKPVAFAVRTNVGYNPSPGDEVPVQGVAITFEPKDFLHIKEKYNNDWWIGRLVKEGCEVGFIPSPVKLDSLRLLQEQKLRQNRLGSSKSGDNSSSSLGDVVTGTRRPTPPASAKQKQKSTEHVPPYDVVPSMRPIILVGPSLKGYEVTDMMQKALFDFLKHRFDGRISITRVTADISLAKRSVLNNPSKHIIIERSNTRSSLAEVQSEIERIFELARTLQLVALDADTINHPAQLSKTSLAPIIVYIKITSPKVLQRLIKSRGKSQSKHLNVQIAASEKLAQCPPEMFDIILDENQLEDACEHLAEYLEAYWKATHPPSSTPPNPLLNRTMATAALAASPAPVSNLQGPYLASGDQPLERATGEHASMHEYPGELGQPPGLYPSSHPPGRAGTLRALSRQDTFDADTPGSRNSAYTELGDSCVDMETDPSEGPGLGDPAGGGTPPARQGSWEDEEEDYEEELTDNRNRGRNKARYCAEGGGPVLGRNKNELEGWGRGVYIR

[4] = Cmax at Sprague-Dawley rat at 2 mg/kg, iv; type: ADME, organism-based; set-up: dose 2 mg/kg, route intravenous; conditions: in vivo
[5] = Half life at Sprague-Dawley rat at 2 mg/kg, iv; type: ADME, organism-based; set-up: dose 2 mg/kg, route intravenous; conditions: in vivo
[6] = biological target: T1, Voltage-dependent L-type calcium channel alpha1C/alpha2delta/beta1b (Homo sapiens, UniProt Q13936); experiment: Inhibition of L-type calcium channel alpha-1c/alpha-2-delta-1/beta-1b expressed in HEK293 cells by FLIPR method; type: cell-based
In short: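 HEK cells stably co-expressing CaV1.2 and Kir2.3 were loaded with Fluo-4 (45 min, 29 °C) and held in 30 mM KCl buffer (pH 7.4), giving a partially inactivated state. Calcium entry was evoked with 130 mM KCl stimulation buffer and fluorescence read for 3 min. An 8-point concentration series (0.003–10) was fitted with a logistic function.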

[7] = Half life at Sprague-Dawley rat at 10 mg/kg, po; type: ADME, organism-based; set-up: dose 10 mg/kg, route oral; conditions: in vivo; in short: as §1
[8] = AUC (0 to 24 hrs) at Sprague-Dawley rat at 2 mg/kg, iv; type: ADME, organism-based; set-up: time < 24 hr, dose 2 mg/kg, route intravenous; conditions: plasma
[9] = biological target: T1, Voltage-dependent L-type calcium channel alpha1C/alpha2delta/beta1b; experiment: Inhibition of L type calcium channel alpha-1c/alpha-2-delta-1/beta-1b expressed in HEK293 cells in presence of -100 mV holding potential by whole-cell patch clamp method; type: cell-based
In short: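 Manual whole-cell patch clamp in HEK cells transiently expressing rat CaV2.2 (N-type) or CaV1.2 (L-type) with α2δ-1 and β1b. Barium currents (5 mM BaCl2 external, pH 7.2; Cs-methanesulfonate internal) were stepped from −100 mV to +10 mV, using 3–5 cells per compound. Estimated IC50 = [D]/((1/fr) − 1), calculated from a single concentration assuming 1:1 binding.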

Rattus norvegicus [10] = experiment: Analgesic activity in Sprague-Dawley rat assessed as inhibition of spinal nerve injury-induced thermal hyperalgesia at 30 mg/kg, po after 60-90 mins; type: functional; set-up: scale not given: the % may be the effect or the level left; in short: as §2
[11] = AUC (0 to 24 hrs) at Sprague-Dawley rat at 10 mg/kg, po; type: ADME, organism-based; set-up: time < 24 hr, dose 10 mg/kg, route oral; conditions: plasma; in short: as §1
[12] = Aqueous solubility at pH 7.4; type: physicochemical
In short: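 Thermodynamic equilibrium solubility following the OECD water solubility method. Quantification was by LC/MS/MS, interpolating saturation solubility from a regression calibration curve of standards.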

[13] = Tmax at Sprague-Dawley rat at 10 mg/kg, po; type: ADME, organism-based; set-up: dose 10 mg/kg, route oral; conditions: in vivo; in short: as §1
[14] = Oral bioavailability at Sprague-Dawley rat at 10 mg/kg; type: ADME, organism-based; conditions: in vivo; in short: as §1

Cmax [1]: 582 nM
IC50 [3]: 0.04 µM
Cmax [4]: 2550 nM
half-life [5]: 8 h
IC50 [6]: 6.2 µM
half-life [7]: 6 h
AUC(0-t) at 24 h [8]: 1.6 µM·h
IC50 [9]: 8.5 µM
AUC(0-t) at 24 h [11]: 5.3 µM·h
solubility [12]: 0.37 µg/mL (≈ 0.747 µM)
Tmax [13]: 3 h
bioavailability [14]: 66%
Compound: O=C(CC(c1ccccc1)c1ccccc1)N1CCN(C(c2ccccc2)c2cccc(Cl)c2)CC1 (centres undefined)
Activity (Rattus norvegicus [2]): 27.6%
Activity (Rattus norvegicus [10]): 95.1%
